Test [1] can be described thus: Antiaggregatory activity in pig platelets assessed as inhibition of platelet-activating factor-induced platelet aggregation after 5 mins. It counts as functional, cell-based. The conditions noted are these: Sus scrofa. The gist of the method: (§1)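 Pig blood (6 pigs) was spun at 1000 rpm for 10 min to give PRP, then 1500 rpm for 10 min to give PPP. PRP was adjusted to 2×10^8 platelets/ml with autologous PPP. Compound (final 100 µM to 0.001 µM, diluted in NS) or NS was added before agonist: ADP 10 µM, AA 350 µM or PAF 0.1 µM final. Aggregation was read optically at 37 °C for 5 min, in sixplicate. IC50 came from the concentration–inhibition curve.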

Test [2] relates to Rattus norvegicus. Put plainly: Antithrombotic activity in Wister rat assessed as reduction of thrombus weight at 10 nmol/kg, po (reference value: 31.87 +/- 1.71 mg). It counts as functional.
The nature of test [3]: Antiaggregatory activity in pig platelets assessed as inhibition of adenosine diphosphate-induced platelet aggregation after 5 mins. Particulars: Sus scrofa. It counts as functional, cell-based. In a few lines: as §1
A short description of test [4]: Antiaggregatory activity in pig platelets assessed as inhibition of arachidonic acid-induced platelet aggregation after 5 mins. It counts as functional, cell-based. Particulars: Sus scrofa. The gist of the method: as §1
Test [5] relates to Rattus norvegicus. Description: Antithrombotic activity in Wister rat assessed as reduction of thrombus weight at 10 nmol/kg, po (reference value: 28.21 +/- 1.11 mg). It counts as functional.
Test [6] has as its system Rattus norvegicus. Put plainly: Antithrombotic activity in Wister rat assessed as reduction of thrombus weight at 1 nmol/kg, po (reference value: 31.87 +/- 1.71 mg). It counts as functional.
The nature of test [7]: Antiplatelet activity in rabbit platelets assessed as inhibition of collagen-induced platelet aggregation. It counts as functional, cell-based. Particulars: Oryctolagus cuniculus.

Counter-ions that a name gives are not always drawn.

Broadly, the IC50 is the point on the concentration scale where inhibition reaches its midpoint. Take `Cc1nc(C(=O)NNC(=O)[C@H](Cc2c[nH]c3ccccc23)NC(=O)OC(C)(C)C)cc2c1[nH]c1ccccc12`: the IC50 in test [1] was found to be 4.3 µM; in test [3], 21.7 µM; in test [4], 0.6 µM. For the same compound, the figures for the Activity in the test on Rattus norvegicus [2] and with Rattus norvegicus [5] were 21.52 mg and 19.04 mg, respectively.
As to `Cc1nc(C(=O)NNC(=O)[C@H](C)NC(=O)OC(C)(C)C)cc2c1[nH]c1ccccc12`, the results for the IC50 in test [1], in test [3] and in test [4] were 162 µM, 118 µM and 20 µM, respectively. Moreover, the Activity with Rattus norvegicus [2] came out at 22.67 mg; in the test with Rattus norvegicus [5], 20.06 mg.
For `CSCC[C@H](NC(=O)OC(C)(C)C)C(=O)NNC(=O)c1cc2c([nH]c3ccccc32)c(C)n1` the same measures were 52.9 µM, 417 µM, 21.7 µM, 20.96 mg and 18.55 mg.
Take `Cc1nc(C(=O)NNC(=O)[C@@H](N)CCCCN)cc2c1[nH]c1ccccc12`: the half-inhibitory concentration (IC50) in test [1] came to 52.9 µM; in test [3], 58.9 µM; in test [4], 4.1 µM. Moreover, in the test with Rattus norvegicus [6], the Activity was 23.3 mg.
Regarding `CC[C@H](C)[C@H](NC(=O)OC(C)(C)C)C(=O)NNC(=O)c1cc2c([nH]c3ccccc32)c(C)n1`, the half-inhibitory concentration (IC50) in test [1] is 1.4 µM; in test [3], 51.1 µM; in test [4], 2.4 µM. The Activity with Rattus norvegicus [2] is 23.3 mg; in the test with Rattus norvegicus [5], 20.62 mg.
In the same order, the values of `Cc1nc(C(=O)NNC(=O)[C@H](CC(N)=O)NC(=O)OC(C)(C)C)cc2c1[nH]c1ccccc12` are 507 µM, 609 µM, 19.7 µM, 24.14 mg and 21.36 mg.
With `Cc1nc(C(=O)NNC(=O)[C@H](C)N)cc2c1[nH]c1ccccc12`, the half-maximal inhibitory concentration (IC50) in test [1] stood at 47.4 µM; in test [3], 58.9 µM; in test [4] it was 6.7 µM. Further, in the test with Rattus norvegicus [6], the Activity was found to be 24.39 mg.
As to `Cc1nc(C(=O)NNC(=O)[C@H](CC(=O)OCc2ccccc2)NC(=O)OC(C)(C)C)cc2c1[nH]c1ccccc12`, the IC50 in test [1] was 196 µM; in test [3], 117 µM; in test [4], 5.2 µM. The Activity is recorded as 21.44 mg in the test with Rattus norvegicus [2] and 18.97 mg in the test on Rattus norvegicus [5].
In the case of `Cc1nc(C(=O)NNC(=O)[C@@H](N)Cc2c[nH]c3ccccc23)cc2c1[nH]c1ccccc12`, the IC50 amounted to 19.3 µM in test [1], 28.9 µM in test [3] and 8.7 µM in test [4]. Besides, in the test on Rattus norvegicus [6], the Activity is reported as 24.56 mg.
As to `COc1ccc2c3c([nH]c2c1)C(C)=NCC3` [HARMALINE], the half-inhibitory concentration (IC50) in test [7] was 130 µM.
As to `Cc1nc(C(=O)NNC(=O)[C@@H]2CCCN2)cc2c1[nH]c1ccccc12`, the 50% inhibitory concentration (IC50) in test [1] stood at 44.5 µM; in test [3], 48.7 µM; in test [4], 5.8 µM. The Activity with Rattus norvegicus [6] stood at 24.37 mg.
As to `Cc1nc(C(=O)NNC(=O)[C@H](CC(C)C)NC(=O)OC(C)(C)C)cc2c1[nH]c1ccccc12`, the IC50 in test [1] came out at 1.2 µM; in test [3], 31.6 µM; in test [4], 3.2 µM. Besides, the Activity is recorded as 23.8 mg in the test on Rattus norvegicus [2] and 21.06 mg in the test with Rattus norvegicus [5].
For the compound `Cc1nc(C(=O)NNC(=O)[C@@H](N)CO)cc2c1[nH]c1ccccc12`, the IC50 in test [1] is 52.9 µM; in test [3] it was 50.9 µM; in test [4] it was 9 µM. In the test on Rattus norvegicus [6], the Activity was found to be 24.78 mg.
With `Cc1nc(C(=O)NNC(=O)[C@H](CCCCNC(=O)OC(C)(C)C)NC(=O)OC(C)(C)C)cc2c1[nH]c1ccccc12`, the IC50 was 106 µM in test [1], 321 µM in test [3] and 3.4 µM in test [4]. Besides, the Activity in the test with Rattus norvegicus [2] is 22.32 mg; with Rattus norvegicus [5] it was 19.75 mg.
As for `Cc1nc(C(=O)NNC(=O)[C@@H](N)Cc2ccc(O)cc2)cc2c1[nH]c1ccccc12`, the IC50 in test [1] came out at 37.4 µM; in test [3], 74.6 µM; in test [4], 1.7 µM. Also, the Activity in the test with Rattus norvegicus [6] was 18.56 mg.
With `Cc1nc(C(=O)NNC(=O)CNC(=O)OC(C)(C)C)cc2c1[nH]c1ccccc12`, the results for the IC50 in test [1], in test [3] and in test [4] were 348 µM, 722 µM and 20.7 µM, respectively. In addition, the Activity in the test on Rattus norvegicus [2] was determined as 26.83 mg; in the test with Rattus norvegicus [5] it was 23.74 mg.
As for `Cc1nccc2c1[nH]c1cc(O)ccc12` [HARMOL HYDROCHLORIDE], the IC50 in test [7] came to 130 µM.
On to `Cc1nc(C(=O)NNC(=O)[C@H](CCC(=O)OCc2ccccc2)NC(=O)OC(C)(C)C)cc2c1[nH]c1ccccc12`, for which the values for the IC50 in test [1], in test [3] and in test [4] were 362 µM, 524 µM and 6.3 µM, respectively. The Activity in the test with Rattus norvegicus [2] is listed as 22.2 mg; in the test on Rattus norvegicus [5] it was 19.65 mg.
On to `Cc1nc(C(=O)NNC(=O)[C@@H](N)CC(C)C)cc2c1[nH]c1ccccc12`, for which the concentration for half-maximal inhibition (IC50) was determined as 1.1 µM in test [1], 23 µM in test [3] and 8.2 µM in test [4]. Besides, the Activity with Rattus norvegicus [6] is on record as 24.49 mg.
For the compound `Cc1nc(C(=O)NNC(=O)[C@@H]2CCCN2C(=O)OC(C)(C)C)cc2c1[nH]c1ccccc12`, the IC50 in test [1] stood at 134 µM; in test [3], 166 µM; in test [4], 20.6 µM. Moreover, the Activity with Rattus norvegicus [2] is recorded as 23.04 mg; with Rattus norvegicus [5], 20.39 mg.
As for `CSCC[C@H](N)C(=O)NNC(=O)c1cc2c([nH]c3ccccc32)c(C)n1`, the concentration for half-maximal inhibition (IC50) in test [1] came to 13.4 µM; in test [3], 58.9 µM; in test [4], 4.7 µM. Also, in the test on Rattus norvegicus [6], the Activity stood at 23.43 mg.
Regarding `Cc1nc(C(=O)NN)cc2c1[nH]c1ccccc12`, the IC50 in test [1] turned out to be 92.8 µM; in test [3] it was 110 µM; in test [4] it was 32.9 µM. The Activity in the test on Rattus norvegicus [2] stood at 26.66 mg.
Regarding `CC1=NCCc2c1[nH]c1cc(O)ccc21` [HARMALOL], in test [7], the IC50 was 130 µM.
Regarding `COc1ccc2c(c1)[nH]c1c(C)nccc12` [HARMINE], the IC50 in test [7] amounted to 130 µM.
The same measure, in the same setting: for `Cc1nccc2c1[nH]c1ccccc12` [HARMAN] the value was 130 µM.
On to `Cc1nc(C(=O)NNC(=O)[C@@H](N)[C@@H](C)O)cc2c1[nH]c1ccccc12`, for which the IC50 in test [1] is 20.9 µM; in test [3], 24.8 µM; in test [4], 5.2 µM. Further, the Activity with Rattus norvegicus [6] was 23.65 mg.
For `Cc1nc(C(=O)NNC(=O)[C@@H](N)Cc2cnc[nH]2)cc2c1[nH]c1ccccc12`, the results for the IC50 in test [1], in test [3] and in test [4] were 42.5 µM, 25.7 µM and 0.2 µM, respectively. Further, the Activity with Rattus norvegicus [6] worked out at 18.1 mg.
`CC[C@H](C)[C@H](N)C(=O)NNC(=O)c1cc2c([nH]c3ccccc32)c(C)n1`: the IC50 in test [1] amounted to 5.6 µM; in test [3], 74 µM; in test [4] it was 3.6 µM. Also, the Activity in the test with Rattus norvegicus [6] was determined as 23.12 mg.
On to `Cc1nc(C(=O)NNC(=O)[C@H](CO)NC(=O)OC(C)(C)C)cc2c1[nH]c1ccccc12`, for which the 50% inhibitory concentration (IC50) was found to be 119 µM in test [1], 276 µM in test [3] and 19.9 µM in test [4]. The Activity is listed as 21.1 mg in the test with Rattus norvegicus [2] and 18.67 mg in the test with Rattus norvegicus [5].
For the compound `c1ccc2c(c1)[nH]c1cnccc12` [NORHARMANE], the IC50 in test [7] is 130 µM.
Turning to `Cc1nc(C(=O)NNC(=O)[C@@H](NC(=O)OC(C)(C)C)C(C)C)cc2c1[nH]c1ccccc12`, the IC50 worked out at 50 µM in test [1], 156 µM in test [3] and 3.7 µM in test [4]. The Activity in the test with Rattus norvegicus [2] and with Rattus norvegicus [5] was 24.01 mg each time.
For the compound `Cc1nc(C(=O)NNC(=O)[C@@H](N)CC(=O)OCc2ccccc2)cc2c1[nH]c1ccccc12`, the values for the half-inhibitory concentration (IC50) in test [1], in test [3] and in test [4] were 52.9 µM, 81.7 µM and 3.7 µM, respectively. The Activity in the test on Rattus norvegicus [6] is reported as 23.23 mg.
As for `Cc1nc(C(=O)NNC(=O)CN)cc2c1[nH]c1ccccc12`, the results for the IC50 in test [1], in test [3] and in test [4] were 52.9 µM, 53.3 µM and 5.2 µM, respectively. The Activity with Rattus norvegicus [6] was 23.7 mg.
In the same order, the values of `Cc1nc(C(=O)NNC(=O)[C@@H](N)CC(N)=O)cc2c1[nH]c1ccccc12` are 39.7 µM, 65.8 µM, 6.2 µM and 23.97 mg.
`Cc1nc(C(=O)NNC(=O)[C@@H](N)CCC(=O)OCc2ccccc2)cc2c1[nH]c1ccccc12`: the concentration for half-maximal inhibition (IC50) came out at 64.3 µM in test [1], 58.9 µM in test [3] and 2.3 µM in test [4]. The Activity in the test with Rattus norvegicus [6] is 18.8 mg.
Consider `Cc1nc(C(=O)NNC(=O)[C@@H](NC(=O)OC(C)(C)C)[C@@H](C)O)cc2c1[nH]c1ccccc12`, for which the half-inhibitory concentration (IC50) in test [1] amounted to 31.9 µM; in test [3], 531 µM; in test [4], 4.7 µM. Moreover, the results for the Activity in the test with Rattus norvegicus [2] and in the test on Rattus norvegicus [5] were 22.87 mg and 20.24 mg, respectively.
For `Cc1nc(C(=O)NNC(=O)[C@H](Cc2ccc(O)cc2)NC(=O)OC(C)(C)C)cc2c1[nH]c1ccccc12`, the half-maximal inhibitory concentration (IC50) in test [1] was 12.7 µM; in test [3], 152 µM; in test [4], 13 µM. The Activity with Rattus norvegicus [2] amounted to 23.73 mg; in the test with Rattus norvegicus [5], 21 mg.
For `Cc1nc(C(=O)NNC(=O)[C@H](Cc2cn(C(=O)OC(C)(C)C)cn2)NC(=O)OC(C)(C)C)cc2c1[nH]c1ccccc12` the same measures were 7.7 µM, 94.6 µM, 4.8 µM, 21.32 mg and 18.87 mg.

(Values after ChEMBL document CHEMBL1909521, “A class of novel N-(1-methyl-β-carboline-3-carbonyl)-N'-(aminoacid-acyl)-hydrazines: aromatization leaded design, synthesis, in vitro anti-platelet aggregation/in vivo anti-thrombotic evaluation and 3D QSAR analysis” (Eur J Med Chem, 2011).)
